In article PMC7814465 (Cell reports, 2020):

B1: TNPO1: nuclear import receptor, recombinant (protein)
chain: MVWDRQTKMEYEWKPDEQGLQQILQLLKESQSPDTTIQRTVQQKLEQLNQYPDFNNYLIFVLTKLKSEDEPTRSLSGLILKNNVKAHFQNFPNGVTDFIKSECLNNIGDSSPLIRATVGILITTIASKGELQNWPDLLPKLCSLLDSEDYNTCEGAFGALQKICEDSAEILDSDVLDRPLNIMIPKFLQFFKHSSPKIRSHAVACVNQFIISRTQALMLHIDSFIENLFALAGDEEPEVRKNVCRALVMLLEVRMDRLLPHMHNIVEYMLQRTQDQDENVALEACEFWLTLAEQPICKDVLVRHLPKLIPVLVNGMKYSDIDIILLKGDVEEDETIPDSEQDIRPRFHRSRTVAQQHDEDGIEEEDDDDDEIDDDDTISDWNLRKCSAAALDVLANVYRDELLPHILPLLKELLFHHEWVVKESGILVLGAIAEGCMQGMIPYLPELIPHLIQCLSDKKALVRSITCWTLSRYAHWVVSQPPDTYLKPLMTELLKRILDSNKRVQEAACSAFATLEEEACTELVPYLAYILDTLVFAFSKYQHKNLLILYDAIGTLADSVGHHLNKPEYIQMLMPPLIQKWNMLKDEDKDLFPLLECLSSVATALQSGFLPYCEPVYQRCVNLVQKTLAQAMLNNAQPDQYEAPDKDFMIVALDLLSGLAEGLGGNIEQLVARSNILTLMYQCMQDKMPEVRQSSFALLGDLTKACFQHVKPCIADFMPILGTNLNPEFISVCNNATWAIGEISIQMGIEMQPYIPMVLHQLVEIINRPNTPKTLLENTAITIGRLGYVCPQEVAPMLQQFIRPWCTSLRNIRDNEEKDSAFRGICTMISVNPSGVIQDFIFFCDAVASWINPKDDLRDMFCKILHGFKNQVGDENWRRFSDQFPLPLKERLAAFYGV
modifications: left off: His6, N-terminal, kept

Key:
[1] = test system: Imp7; assay: Pull-down from HeLa cytosol, Imp7; assay type: binding; conditions: biotinylated peptide, western blot
Method in brief: (§1)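 Biotin-DPR bait (5 μg per 10 μl beads) immobilised overnight with 2 mg/ml ovalbumin. Prey bound in B-buffer with 2 mg/ml BSA, washed without BSA, eluted in 2× SDS loading buffer. Two independent replicates.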

[2] = test system: Impβ; assay: Pull-down from HeLa cytosol, Impβ; assay type: binding; conditions: biotinylated peptide, western blot
Method in brief: as §1

[3] = test system: Impα3; assay: Pull-down from HeLa cytosol, Impα3; assay type: binding; conditions: biotinylated peptide, western blot
Method in brief: as §1

[4] = test system: Impβ (His-S-Impβ, in the absence of Impα); assay: Sedimentation assay, Impβ alone; assay type: biochemical
Method in brief: (§2)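 Protein was 1 µM purified NTR alone, or 500 nM Impα with 500 nM Impβ. Samples were centrifuged 15 min at 21,000 g, 4°C. Equal volumes of supernatant and pellet were analysed by SDS-PAGE with Sypro-Ruby stain or western blot.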

[5] = test system: CRM1; assay: Sedimentation assay, CRM1; assay type: biochemical
Method in brief: as §2

[6] = test system: TNPO1 (His-TNPO1); assay: SDD-AGE oligomer formation, TNPO1; assay type: biochemical; conditions: 10-fold molar excess: 2 μM importin, 20 μM TMR-DPR, pH 7.5, 200 mM NaCl, 1 h RT
[7] = test system: Impα3 (His-Impα3); assay: SDD-AGE oligomer formation, Impα3; assay type: biochemical, rat; conditions: 10-fold molar excess: 2 μM importin, 20 μM TMR-DPR, pH 7.5, 200 mM NaCl, 1 h RT
[8] = test system: TDP-43 (TDP-43-Tev-MBP/MBP-Tev-TDP-43-GFP); assay: TDP-43 condensate formation with DPRs, microscopy; assay type: biochemical; conditions: TMR-labeled DPR, equimolar (1x) or two-fold (2x), 2 μM TDP-43/TDP-43-GFP, Tev cleavage, 200 mM NaCl, pH 7.5
Method in brief: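 Size-exclusion-purified TDP-43-MBP-His (2 μM) was mixed with substoichiometric MBP-TDP-43-GFP-His (1:4–1:5). Condensates were imaged by laser scanning confocal microscopy.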

[9] = test system: GAPDH in HeLa cytosol; assay: Sedimentation assay from HeLa cytosol, GAPDH; assay type: biochemical; conditions: highest GR/PR concentrations
[10] = test system: Impb; conditions: FRET sensors and bead Halo assays; ref Hayes et al., 2019; cited from earlier work
[11] = test system: shuttling reporter (NLS and nuclear export signal); conditions: HeLa cells incubated with peptides; ref Shi et al., 2017; cited from earlier work
[12] = test system: GR- or PR-induced TDP-43 condensates; assay: Suppression of GR- or PR-induced TDP-43 condensates by NTRs; assay type: biochemical; conditions: equimolar NTR; TMR-GR25 or TMR-PR25; Tev cleavage
Method in brief: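 SEC-purified TDP-43-MBP-His (2 μM) was mixed with MBP-TDP-43-GFP-His at 1:4–1:5, together with equimolar TMR-labelled DPR, with or without NTRs. Mixing preceded cleavage with 100 μg/ml His-Tev in 50 mM Tris pH 7.5, 200 mM NaCl, 2 mM DTT. Condensates were imaged by laser scanning confocal microscopy.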

[13] = test system: TDP-43 condensates; assay: Suppression of phase separation of TDP-43 alone by NTRs; assay type: biochemical; conditions: equimolar NTR, 5 μM TDP-43, Tev cleavage
Method in brief: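 TDP-43-MBP-His (Ni-NTA then amylose purified) and TNPO1 were buffer-exchanged into 20 mM HEPES-NaOH pH 7.4, 150 mM NaCl, 1 mM DTT. TDP-43 at 5 μM, with or without 5 μM TNPO1, was started with 1 μg/ml Tev protease. Absorbance at 395 nm was read over 16 h and normalised to TDP-43 + Tev alone.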

[14] = test system: TDP-43; assay: Sedimentation of TDP-43 with GST-GR25 and NTRs; assay type: biochemical; conditions: GST-GR25, NTR added prior to Tev cleavage; three independent experiments
Method in brief: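 1 µM TDP-43-MBP-His was Tev-cleaved (20 µg/ml His-Tev, 60 min, 30°C) with or without equimolar GST-tagged DPR and/or NTRs, then spun 15 min at 21,000 g, 4°C. Equal supernatant and pellet volumes were analysed by SDS-PAGE with Sypro-Ruby or western blot. Percentage of soluble cleaved TDP-43 is the mean ± SEM of three experiments, compared by one-way ANOVA with Dunnett's test.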

[15] = test system: GST-GR25 / TDP-43; assay: Sedimentation of GST-GR25 with TDP-43 and NTRs; assay type: biochemical; conditions: equimolar NTR; three independent experiments
Method in brief: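 1 µM TDP-43-MBP-His was Tev-cleaved (20 µg/ml His-Tev, 60 min, 30°C) with or without equimolar GST-tagged DPR and/or NTRs. Samples were centrifuged 15 min at 21,000 g, 4°C. Equal volumes of supernatant and pellet were analysed by anti-GST western blot.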

[16] = test system: TDP-43; assay: TDP-43 turbidity assay; assay type: biochemical; conditions: n = 3
Method in brief: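 TDP-43-MBP-His (Ni-NTA then amylose purified) and TNPO1 were buffer-exchanged into 20 mM HEPES-NaOH pH 7.4, 150 mM NaCl, 1 mM DTT. TDP-43 at 5 µM final was combined with 2 µM DPR peptide (PBS control), 5 µM TNPO1, or both. Phase separation was started with 1 µg/ml Tev protease, and absorbance at 395 nm was followed over 16 h. Values were normalized to TDP-43 plus Tev alone.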

[17] = test system: TDP-43 in HeLa cytosol; assay: Suppression by NTRs of GR-induced precipitation of cytosolic TDP-43; assay type: biochemical; conditions: equimolar NTR, three independent experiments
Method in brief: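 Cytosol came from digitonin-permeabilised HeLa cells, cleared at 21,000 g. TMR-DPRs were added and the mix held 15 min at 4°C, then spun at 21,000 g for 15 min. Equal volumes of pellet and supernatant were analysed by western blot.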

[18] = 10-fold molar excess of TMR-labeled DPR, n = 3
[19] = extremely high concentrations (up to 40x)

Molecule	binding in pull-down [1]	binding in pull-down [2]	binding in pull-down [3]	solubility of Impβ [4, 18]	precipitation of Impβ, titration [4, 19]	solubility of CRM1 [5, 18]	precipitation of CRM1, titration [5, 19]	oligomer formation of TNPO1 (SDS-resistant) [6]	oligomer formation of Impα3 (SDS-resistant) [7]	TDP-43 condensate formation [8]	precipitation of GAPDH from HeLa cytosol [9]	direct binding to Impb in vitro [10]	import of shuttling reporter [11]	suppression of GR- or PR-induced TDP-43 condensates [12]	suppression of phase separation of TDP-43 alone [13]	reversal of poly-GR-enhanced sedimentation of TDP-43 [14]	rescue of GST-GR25 solubility in presence of TDP-43 [15]	effect on GR-mediated promotion of TDP-43 turbidity ([16]; 5 μM TNPO1, 2 μM GR20, 5 μM TDP-43, 395 nm, 16 h)	effect on TDP-43 turbidity increase in absence of GR ([16]; 5 μM TNPO1, 5 μM TDP-43, Tev cleavage, 395 nm)	suppression of GR-induced precipitation of cytosolic TDP-43 [17]
poly-PR: arginine-rich dipeptide repeat protein species; in the experiments mostly PR25	bound equally to both poly-GR and poly-PR	bound equally to both poly-GR and poly-PR	bound equally to both poly-GR and poly-PR	remained mainly soluble	only partial or no precipitation	remained mainly soluble	only partial or no precipitation	SDS-resis-tant oligomers	SDS-resis-tant oligomers	formation of condensates	not precipitated	direct binding	reduced import							
B1														suppress the GR- or PR-induced formation of TDP-43 condensates	unable to abolish condensate formation of TDP-43	efficiently reverted	completely rescued	effectively suppressed	did not affect	efficiently suppressed GR-induced precipitation of cytosolic TDP-43
